The text below walks through data of ChEMBL document CHEMBL1156792, “Application of the dipeptidyl peptidase IV (DPPIV/CD26) based prodrug approach to different amine-containing drugs” (J Med Chem, 2010).

Substrate in series [1]: CC(C)[C@H](N)C(=O)N1CCC[C@H]1C(=O)N[C@H](C(=O)N1CCC[C@H]1C(=O)Nc1ncnc2c1ncn2[C@@H]1O[C@H](CO)[C@@H](O)[C@@H]1O)C(C)C
Put plainly: (§1) Activity of human recombinant CD26 assessed as hydrolysis. An outline of the steps: (§2)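 Human recombinant CD26 (Sf9-expressed) was incubated with prodrug at several levels (2–50 μM, or 50–1000 μM for the AspPro conjugate). Hydrolysis was quantified by RP-8 HPLC at 15, 30 and 45 min. Km and Vmax were calculated at each time point and averaged over the three, with at least two to three independent experiments.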

Substrate in series [2]: COc1cccc2c1C(=O)c1c(O)c3c(c(O)c1C2=O)C[C@@](O)(C(=O)CO)C[C@@H]3O[C@H]1C[C@H](NC(=O)[C@@H]2CCCN2C(=O)[C@@H](N)C(C)C)[C@H](O)[C@H](C)O1
Described as §1. An outline of the steps: as §2

Substrate in series [3]: CC(C)[C@H](N)C(=O)N1CCC[C@H]1C(=O)Nc1ccc2ncccc2c1
The series is described as §1. An outline of the steps:
as §2

Substrate in series [4]: N[C@@H](CC(=O)O)C(=O)N1CCC[C@H]1C(=O)Nc1ccc2ncccc2c1
The series is described as §1. An outline of the steps:
as §2

B1: Dipeptidyl peptidase 4 (Homo sapiens), P27487 (protein)
chain: MKTPWKVLLGLLGAAALVTIITVPVVLLNKGTDDATADSRKTYTLTDYLKNTYRLKLYSLRWISDHEYLYKQENNILVFNAEYGNSSVFLENSTFDEFGHSINDYSISPDGQFILLEYNYVKQWRHSYTASYDIYDLNKRQLITEERIPNNTQWVTWSPVGHKLAYVWNNDIYVKIEPNLPSYRITWTGKEDIIYNGITDWVYEEEVFSAYSALWWSPNGTFLAYAQFNDTEVPLIEYSFYSDESLQYPKTVRVPYPKAGAVNPTVKFFVVNTDSLSSVTNATSIQITAPASMLIGDHYLCDVTWATQERISLQWLRRIQNYSVMDICDYDESSGRWNCLVARQHIEMSTTGWVGRFRPSEPHFTLDGNSFYKIISNEEGYRHICYFQIDKKDCTFITKGTWEVIGIEALTSDYLYYISNEYKGMPGGRNLYKIQLSDYTKVTCLSCELNPERCQYYSVSFSKEAKYYQLRCSGPGLPLYTLHSSVNDKGLRVLEDNSALDKMLQNVQMPSKKLDFIILNETKFWYQMILPPHFDKSKKYPLLLDVYAGPCSQKADTVFRLNWATYLASTENIIVASFDGRGSGYQGDKIMHAINRRLGTFEVEDQIEAARQFSKMGFVDNKRIAIWGWSYGGYVTSMVLGSGSGVFKCGIAVAPVSRWEYYDSVYTERYMGLPTPEDNLDHYRNSTVMSRAENFKQVEYLLIHGTADDNVHFQQSAQISKALVDVGVDFQAMWYTDEDHGIASSTAHQHIYTHMSHFIKQCFSLP
B1: the Km was found to be 56 µM in series [1], 15 µM in series [2], 25 µM in series [3] and 524 µM in series [4]. In addition, the Vmax (nmol/hr/microg) in series [1] was 10; in series [2] it was 30; in series [3], 32; in series [4] it was 70.

The Km is the concentration of substrate that gives half-maximal velocity.
